In data set [1] the target is T1, TPR/MET fusion protein (Mus musculus) (UniProt P16056+F6ZDS4). The experiment in a line: Inhibition of TPR-MET in mouse […] cells assessed as inhibition of cell proliferation at 1 uM after 72 hrs by SRB or MTT assay relative to control. The format is cell-based. The procedure, abridged:
(§1)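 Cells seeded, exposed next day to a range of concentrations for 72 h. Growth read by sulforhodamine B or MTT. IC50 from four-parameter concentration-response fit. Each concentration tested at least in triplicate, with at least 2 experiments.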
In general terms: Formazan colour is commonly taken as a measure of viable cells.

In data set [2] the target is T1, TPR/MET fusion protein (Mus musculus). Kind of data set: Inhibition of TPR-MET in mouse […] cells assessed as inhibition of cell proliferation at 10 uM after 72 hrs by SRB or MTT assay relative to control. It is filed as cell-based. The procedure, abridged: as §1
Data set [3] in a line: Oral bioavailability in Sprague-Dawley rat at 10 mg/kg administered as single dose. The format is ADME, organism-based. As to conditions: in vivo. The procedure, abridged:
(§2)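 Male Sprague-Dawley rats (n=3), single dose. IV 2 mg/kg in 1% DMA/9% Cremophor/90% saline; PO 10 mg/kg in 0.5% CMC-Na. For one compound, IV 10 mg/kg in DMSO/Tween 80/PEG40 and PO 10 mg/kg in 10% DMSO/5% Tween 80/85% saline.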

Data set [4] in a line: Antitumor activity against human EBC1 cells xenografted in athymic nude mouse assessed as tumor growth inhibition at 25 mg/kg, po bid for 21 days measured twice a week during compound dosing relative to control. The settings on record: EBC-1, po, 504 h, read-out: TGI. It is filed as functional. The method, boiled down: (§3)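 Nude mice bearing s.c. tumours. Cells were first grown s.c. to 700–800 mm³, then 1.5 mm³ fragments were transplanted s.c. into the right flank. Mice were randomised at 100–200 mm³ (n=6 treated, n=12 vehicle) and dosed orally twice daily for 21 days. Caliper measurement twice weekly; TV = length×width²/2. TGI taken on the final day versus vehicle; Student's t test.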
In general terms: A xenograft is tissue or cells of one species grown in another, often human tumour cells in immunodeficient mice.

A short description of data set [5]: Tmax in Sprague-Dawley rat at 10 mg/kg, po administered as single dose. The format is ADME, organism-based. The settings on record: in vivo. The method, boiled down: as §2
The nature of data set [6]: Clearance in Sprague-Dawley rat at 2 mg/kg, iv administered as single dose. It is filed as ADME, organism-based. As to conditions: in vivo. The method, boiled down: (§4)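 Male Sprague Dawley rats (n=3), single dose. iv 2 mg/kg in 1% DMA/9% Cremophor/90% saline. po 10 mg/kg in 0.5% CMC-Na. Where iv was 10 mg/kg: 10% DMSO/10% Tween 80/80% (40% PEG40); po in that case in 10% DMSO/5% Tween 80/85% saline.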

The nature of data set [7]: Volume of distribution at steady state in Sprague-Dawley rat at 2 mg/kg, iv administered as single dose. It is filed as ADME, organism-based. As to conditions: in vivo, read-out: Vdss. The method, boiled down:
as §2

Data set [8] in a line: Antitumor activity against human EBC1 cells xenografted in athymic nude mouse assessed as tumor growth inhibition at 12.5 mg/kg, po bid for 21 days measured twice a week during compound dosing relative to control. The settings on record: EBC-1, po, 504 h, read-out: TGI. It is filed as functional. The procedure, abridged:
as §3

The nature of data set [9]: Cmax in Sprague-Dawley rat at 10 mg/kg, po administered as single dose. It is filed as ADME, organism-based. As to conditions: in vivo. Set-up: dose 10 mg/kg, route oral. The method, boiled down: as §4
Data set [10] is described as follows: Half life in Sprague-Dawley rat at 2 mg/kg, iv administered as single dose. It is filed as ADME, organism-based. As to conditions: in vivo. The method, boiled down: as §4
The nature of data set [11]: AUC (0 to infinity) in Sprague-Dawley rat at 10 mg/kg, po administered as single dose. Details: dose 10 mg/kg, route oral, time infinity. The settings on record: in vivo. It is filed as ADME, organism-based.
Data set [12] can be described thus: Clearance in Sprague-Dawley rat at 10 mg/kg, iv administered as single dose. The format is ADME, organism-based. As to conditions: in vivo. The method, boiled down: as §4
Data set [13] can be described thus: Volume of distribution at steady state in Sprague-Dawley rat at 10 mg/kg, iv administered as single dose. It is filed as ADME, organism-based. As to conditions: in vivo, read-out: Vdss. The method, boiled down:
as §2

Data set [14] in a line: Half life in Sprague-Dawley rat at 10 mg/kg, iv administered as single dose. The format is ADME, organism-based. As to conditions: in vivo. The procedure, abridged: as §4
A further data set has as its system Mus musculus. Kind of data set: Toxicity in athymic nude mouse xenografted with human EBC1 cells assessed as body weight loss at 25 mg/kg, po bid for 21 days measured twice a week during compound dosing. The format is organism-based. As to conditions: in vivo, 504 h. The method, boiled down:
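Nude mice carrying s.c. EBC-1 tumor fragments, randomized at 100–200 mm³ (n=6 treated, n=12 vehicle). Dosed orally twice daily for 21 days. Body weight and caliper tumor volume measured twice weekly.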

The target of data set [15] is Hepatocyte growth factor receptor (Homo sapiens, UniProt P08581). Kind of data set: Inhibition of recombinant c-Met (unknown origin) using poly (Glu, Tyr) 4:1 as substrate incubated for 60 mins by ELISA. In general terms: In an ELISA, binding on a coated surface is turned into a signal by an enzyme label.
Hepatocyte growth factor receptor, sequence (P08581 whole entry): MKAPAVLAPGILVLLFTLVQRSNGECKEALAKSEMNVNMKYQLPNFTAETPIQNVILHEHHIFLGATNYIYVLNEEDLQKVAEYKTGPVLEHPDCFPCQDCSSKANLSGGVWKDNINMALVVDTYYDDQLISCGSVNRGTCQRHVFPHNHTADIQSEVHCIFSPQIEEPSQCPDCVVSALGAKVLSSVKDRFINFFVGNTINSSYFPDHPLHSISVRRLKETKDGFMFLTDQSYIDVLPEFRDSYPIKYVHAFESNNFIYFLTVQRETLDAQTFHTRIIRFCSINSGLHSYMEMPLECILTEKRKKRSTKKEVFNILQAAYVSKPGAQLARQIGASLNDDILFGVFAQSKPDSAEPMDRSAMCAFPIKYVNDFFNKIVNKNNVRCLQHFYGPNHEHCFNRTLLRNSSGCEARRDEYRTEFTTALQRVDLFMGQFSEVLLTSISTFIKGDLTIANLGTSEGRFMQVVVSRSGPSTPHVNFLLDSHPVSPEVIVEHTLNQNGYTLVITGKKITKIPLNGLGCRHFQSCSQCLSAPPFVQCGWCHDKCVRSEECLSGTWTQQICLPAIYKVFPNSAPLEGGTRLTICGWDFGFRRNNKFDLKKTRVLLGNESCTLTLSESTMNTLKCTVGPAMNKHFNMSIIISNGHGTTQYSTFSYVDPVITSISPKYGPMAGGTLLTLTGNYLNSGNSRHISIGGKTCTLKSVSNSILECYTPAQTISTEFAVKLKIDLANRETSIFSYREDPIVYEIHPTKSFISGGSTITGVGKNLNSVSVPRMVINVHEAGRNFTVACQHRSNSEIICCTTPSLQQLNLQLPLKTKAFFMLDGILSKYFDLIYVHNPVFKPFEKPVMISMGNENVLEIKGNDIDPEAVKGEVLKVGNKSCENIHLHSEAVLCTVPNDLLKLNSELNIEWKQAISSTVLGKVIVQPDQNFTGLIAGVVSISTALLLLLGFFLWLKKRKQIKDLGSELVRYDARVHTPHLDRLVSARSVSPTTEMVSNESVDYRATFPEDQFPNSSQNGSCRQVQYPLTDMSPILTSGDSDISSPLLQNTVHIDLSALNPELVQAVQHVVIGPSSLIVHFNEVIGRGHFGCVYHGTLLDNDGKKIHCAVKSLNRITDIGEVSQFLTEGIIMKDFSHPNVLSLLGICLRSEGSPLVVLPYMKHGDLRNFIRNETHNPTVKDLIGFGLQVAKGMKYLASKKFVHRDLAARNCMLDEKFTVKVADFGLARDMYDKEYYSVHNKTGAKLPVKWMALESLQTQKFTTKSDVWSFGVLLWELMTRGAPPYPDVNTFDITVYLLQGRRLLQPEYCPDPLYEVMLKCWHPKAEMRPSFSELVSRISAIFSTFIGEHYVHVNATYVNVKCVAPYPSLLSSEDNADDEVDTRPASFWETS

T1 sequence (F6ZDS4 whole entry partner, the tested form may be a part): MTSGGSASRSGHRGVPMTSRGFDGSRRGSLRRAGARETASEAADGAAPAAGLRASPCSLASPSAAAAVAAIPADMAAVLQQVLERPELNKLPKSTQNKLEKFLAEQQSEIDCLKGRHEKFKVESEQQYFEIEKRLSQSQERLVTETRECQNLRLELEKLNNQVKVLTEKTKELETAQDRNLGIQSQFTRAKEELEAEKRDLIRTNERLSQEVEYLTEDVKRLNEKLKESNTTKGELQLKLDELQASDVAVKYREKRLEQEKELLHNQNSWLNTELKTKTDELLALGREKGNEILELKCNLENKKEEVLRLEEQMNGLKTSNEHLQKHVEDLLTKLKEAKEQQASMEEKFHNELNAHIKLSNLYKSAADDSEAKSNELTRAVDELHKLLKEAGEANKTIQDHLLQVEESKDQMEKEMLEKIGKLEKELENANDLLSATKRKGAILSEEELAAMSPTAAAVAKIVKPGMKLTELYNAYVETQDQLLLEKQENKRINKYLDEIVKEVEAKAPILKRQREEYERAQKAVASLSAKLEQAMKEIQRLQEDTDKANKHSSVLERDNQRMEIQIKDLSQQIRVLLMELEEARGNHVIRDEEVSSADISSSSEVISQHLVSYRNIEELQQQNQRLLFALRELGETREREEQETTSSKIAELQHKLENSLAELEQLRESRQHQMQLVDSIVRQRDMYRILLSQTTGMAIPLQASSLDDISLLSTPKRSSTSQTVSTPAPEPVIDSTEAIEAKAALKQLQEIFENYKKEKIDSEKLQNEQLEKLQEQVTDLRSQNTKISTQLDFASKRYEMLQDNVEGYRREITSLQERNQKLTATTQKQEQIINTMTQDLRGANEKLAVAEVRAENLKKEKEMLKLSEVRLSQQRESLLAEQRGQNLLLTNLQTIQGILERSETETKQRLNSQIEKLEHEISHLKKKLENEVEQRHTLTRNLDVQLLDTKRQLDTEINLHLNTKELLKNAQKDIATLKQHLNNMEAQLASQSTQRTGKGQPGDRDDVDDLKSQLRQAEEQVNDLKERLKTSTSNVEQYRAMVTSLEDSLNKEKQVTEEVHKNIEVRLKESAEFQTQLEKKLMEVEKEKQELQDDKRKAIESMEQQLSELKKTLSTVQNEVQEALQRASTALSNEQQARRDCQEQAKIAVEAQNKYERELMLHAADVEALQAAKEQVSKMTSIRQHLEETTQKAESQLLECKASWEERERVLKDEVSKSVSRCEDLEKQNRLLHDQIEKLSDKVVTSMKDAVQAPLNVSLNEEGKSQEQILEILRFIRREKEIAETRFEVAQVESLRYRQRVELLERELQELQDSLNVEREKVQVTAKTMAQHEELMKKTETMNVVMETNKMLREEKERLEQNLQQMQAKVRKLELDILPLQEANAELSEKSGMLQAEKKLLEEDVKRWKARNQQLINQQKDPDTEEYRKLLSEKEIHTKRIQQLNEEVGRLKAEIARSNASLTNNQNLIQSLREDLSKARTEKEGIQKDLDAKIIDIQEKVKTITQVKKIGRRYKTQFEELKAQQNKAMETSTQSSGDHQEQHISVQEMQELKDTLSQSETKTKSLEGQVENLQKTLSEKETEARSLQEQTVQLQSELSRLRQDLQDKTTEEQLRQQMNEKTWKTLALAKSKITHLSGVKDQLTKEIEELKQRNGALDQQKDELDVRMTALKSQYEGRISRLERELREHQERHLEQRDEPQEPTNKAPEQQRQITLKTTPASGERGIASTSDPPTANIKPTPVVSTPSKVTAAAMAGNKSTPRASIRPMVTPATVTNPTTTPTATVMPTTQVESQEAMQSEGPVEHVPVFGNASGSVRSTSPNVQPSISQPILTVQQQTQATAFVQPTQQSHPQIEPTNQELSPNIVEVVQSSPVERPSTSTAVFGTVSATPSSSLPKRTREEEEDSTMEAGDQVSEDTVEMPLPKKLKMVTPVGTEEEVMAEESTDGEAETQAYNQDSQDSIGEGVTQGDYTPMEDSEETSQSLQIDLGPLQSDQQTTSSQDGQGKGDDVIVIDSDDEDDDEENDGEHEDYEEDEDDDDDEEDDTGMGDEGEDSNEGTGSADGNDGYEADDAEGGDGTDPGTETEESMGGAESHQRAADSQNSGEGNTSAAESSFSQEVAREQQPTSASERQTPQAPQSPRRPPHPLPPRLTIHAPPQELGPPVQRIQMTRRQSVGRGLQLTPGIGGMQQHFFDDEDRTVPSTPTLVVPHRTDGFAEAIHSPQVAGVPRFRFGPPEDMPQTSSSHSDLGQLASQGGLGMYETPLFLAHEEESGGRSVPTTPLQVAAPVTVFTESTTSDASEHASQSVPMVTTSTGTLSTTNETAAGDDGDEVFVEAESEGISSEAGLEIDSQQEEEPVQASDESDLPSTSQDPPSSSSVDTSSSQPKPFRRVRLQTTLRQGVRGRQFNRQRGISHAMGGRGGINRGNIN
T1 sequence (P16056 25-1379 limits assumed): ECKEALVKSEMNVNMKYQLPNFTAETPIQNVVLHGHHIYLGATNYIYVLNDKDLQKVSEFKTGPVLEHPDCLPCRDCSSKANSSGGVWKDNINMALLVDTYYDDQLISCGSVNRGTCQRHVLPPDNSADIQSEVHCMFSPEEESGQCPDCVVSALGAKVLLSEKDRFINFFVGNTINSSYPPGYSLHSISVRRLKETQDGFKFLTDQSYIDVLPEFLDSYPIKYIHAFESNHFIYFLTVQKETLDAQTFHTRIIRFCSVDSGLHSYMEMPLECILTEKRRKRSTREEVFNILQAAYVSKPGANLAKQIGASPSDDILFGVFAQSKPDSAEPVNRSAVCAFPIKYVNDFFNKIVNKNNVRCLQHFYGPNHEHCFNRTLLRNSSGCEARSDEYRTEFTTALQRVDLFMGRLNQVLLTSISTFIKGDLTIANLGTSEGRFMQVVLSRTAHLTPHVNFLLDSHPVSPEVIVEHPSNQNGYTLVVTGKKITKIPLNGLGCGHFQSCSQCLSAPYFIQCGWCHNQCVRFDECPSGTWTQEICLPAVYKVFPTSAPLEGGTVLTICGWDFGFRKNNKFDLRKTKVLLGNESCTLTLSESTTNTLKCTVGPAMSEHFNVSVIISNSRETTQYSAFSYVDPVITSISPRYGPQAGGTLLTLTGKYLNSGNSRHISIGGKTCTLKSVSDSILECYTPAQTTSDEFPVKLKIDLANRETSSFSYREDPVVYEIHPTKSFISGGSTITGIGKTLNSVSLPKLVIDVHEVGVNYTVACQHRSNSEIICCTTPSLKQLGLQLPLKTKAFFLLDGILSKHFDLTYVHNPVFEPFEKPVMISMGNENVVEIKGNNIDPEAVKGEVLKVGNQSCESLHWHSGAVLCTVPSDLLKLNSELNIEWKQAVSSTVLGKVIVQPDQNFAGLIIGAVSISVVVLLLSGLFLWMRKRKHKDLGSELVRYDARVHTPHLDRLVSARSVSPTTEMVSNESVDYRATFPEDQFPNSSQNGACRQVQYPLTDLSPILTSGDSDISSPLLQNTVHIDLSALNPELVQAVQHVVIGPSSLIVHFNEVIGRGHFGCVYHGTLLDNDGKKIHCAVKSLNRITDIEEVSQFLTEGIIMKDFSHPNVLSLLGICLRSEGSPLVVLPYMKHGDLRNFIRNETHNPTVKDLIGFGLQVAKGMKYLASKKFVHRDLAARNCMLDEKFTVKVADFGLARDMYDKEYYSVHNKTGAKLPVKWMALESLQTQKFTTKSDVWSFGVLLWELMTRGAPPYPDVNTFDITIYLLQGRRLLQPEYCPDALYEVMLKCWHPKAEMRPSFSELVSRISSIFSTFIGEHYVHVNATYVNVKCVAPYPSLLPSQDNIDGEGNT

A word on the inhibition: it is the drop in the measured response relative to a control, in per cent. In the case of `CCCn1cc(-c2cnc3nnc(Cc4ccc5ncccc5c4)n3n2)cn1`, the inhibition in data set [1] was 88.1%; in [2], 88.4%.
For `c1cnc2ccc(Cc3nnc4ncc(-c5cnc6ccccc6c5)nn34)cc2c1` the same measures were 63.1% and 78%.
On the same counts, the results for `Oc1cccc(-c2cnc3nnc(Cc4c[nH]c5ccccc45)n3n2)c1` are 8.2% and 10.2%.
On the same counts, the results for `Clc1ccc(-c2cnc3nnc(Cc4ccc5ncccc5c4)n3n2)cc1` are 69.2% and 80.6%.
As to `c1ccc(-c2cnc3nnc(Cc4ccc5ncccc5c4)n3n2)cc1`, the inhibition in data set [1] turned out to be 58.4%; in [2], 80.9%.
On the same counts, the results for `Clc1ccc(-c2cnc3nnc(Cc4ccc5ncccc5c4)n3n2)cc1Cl` are 82.2% and 83.5%.
What is called bioavailability is dose-corrected exposure relative to a reference, in per cent. A low value points to little systemic uptake. The term Tmax denotes the time from dosing to the highest level. One may read the clearance as a measure of how efficiently the substance is removed, as volume per time. Read a low clearance as a low capacity for elimination. Broadly, the Cmax is the maximum level reached in the sampled fluid or tissue. Broadly, the half-life is how long it takes for the measured level to halve. A higher half-life goes with slow loss. The term AUC(0-inf) denotes the area under the concentration-time curve extrapolated to infinity. A higher AUC(0-inf) goes with high exposure. In data set [3], `FC(F)(c1ccc2ncccc2c1)c1nnc2ncc(-c3ccco3)nn12` registered a bioavailability of 48%. The inhibition in vivo at 25 mg/kg in [4] was 65.8%. In data set [5], the Tmax is 0.42 h. Besides, the clearance in data set [6] was 39.5 mL/min/kg. Moreover, the Vd in [7] was 5.14 L/kg. In addition, the inhibition in vivo at 12.5 mg/kg in data set [8] was found to be 50.1%. Further, the peak level in [9] (Cmax) was 961 ng/mL. In addition, the half-life in [10] was 1.53 h. The AUC(0-inf) in data set [11] came out at 2040 ng·h/mL.
In the case of `COc1cccc(-c2cnc3nnc(Cc4ccc5ncccc5c4)n3n2)c1`, the inhibition in data set [1] was 69.8%; in data set [2] it was 81%.
On the same counts, the results for `Cn1cc(-c2cnc3nnc(Cc4ccc5ncccc5c4)n3n2)cn1` are 76.9% and 77.8%.
On the same counts, the results for `c1ccc(COc2ccc(-c3cnc4nnc(Cc5ccc6ncccc6c5)n4n3)cc2)cc1` are 53.8% and 88%.
For the compound `O=[N+]([O-])c1cccc(-c2cnc3nnc(Cc4ccc5ncccc5c4)n3n2)c1`, the figures for the inhibition in data set [1] and in data set [2] were 76.6% and 88.3%, respectively.
On the same counts, the results for `c1csc(-c2cnc3nnc(Cc4ccc5ncccc5c4)n3n2)c1` are 85.9% and 89.3%.
The compound `Cn1cc(-c2cnc3nnc(C(F)(F)c4ccc5ncccc5c4)n3n2)cn1` gave a clearance in [12] of 22.3 mL/min/kg. Moreover, in [3], the bioavailability came to 9.4%. The Tmax in data set [5] is 2.5 h. In addition, the Vd in data set [13] was determined as 0.81 L/kg. Also, the concentration in [9] peaked (Cmax) at 209 ng/mL. Also, in data set [11], the AUC(0-inf) stood at 780 ng·h/mL. The half-life in [14] was 1.14 h.
As to `c1cnc2ccc(Cc3nnc4ncc(-c5cnn(C6CCNCC6)c5)nn34)cc2c1`, the figures for the inhibition in [1] and in [2] were 14.9% and 77%, respectively.
As to `CCCn1cc(-c2cnc3nnc(C(F)(F)c4ccc5ncccc5c4)n3n2)cn1`, the Activity entry with Mus musculus was “Toxic”. Further, in [3], the bioavailability was 61.6%. Besides, in data set [4], the inhibition in vivo at 25 mg/kg is 96.6%. The Tmax in [5] was found to be 0.5 h. Moreover, in [6], the clearance was 30.7 mL/min/kg. Besides, the Vd in data set [7] was 3.2 L/kg. Moreover, the inhibition in vivo at 12.5 mg/kg in data set [8] worked out at 75.9%. In data set [9], the Cmax worked out at 1610 ng/mL. In data set [10], this compound gave a half-life of 1.21 h. Moreover, the AUC(0-inf) in data set [11] stood at 3390 ng·h/mL.
Consider `Brc1ccc(-c2cnc3nnc(Cc4c[nH]c5ccccc45)n3n2)cc1`, for which the inhibition came to 9.9% in data set [1] and 17.3% in [2].
`Brc1ccc(-c2cnc3nnc(Cc4ccc5ncccc5c4)n3n2)cc1`: the inhibition worked out at 75.8% in data set [1] and 83.6% in [2].
The term IC50 denotes the midpoint of a concentration-inhibition curve. With `Cn1cc(-c2ccc3nnc(C(F)(F)c4ccc5ncccc5c4)n3n2)cn1` [JNJ-38877605], the inhibition is 70.8% in data set [1] and 72.2% in data set [2]. Also, the IC50 in [15] was determined as 0.95 nM.
Turning to `c1ccc(Cn2cc(-c3cnc4nnc(Cc5ccc6ncccc6c5)n4n3)cn2)cc1`, the inhibition was determined as 68.3% in [1] and 89.5% in data set [2].
On to `CCn1cc(-c2cnc3nnc(Cc4ccc5ncccc5c4)n3n2)cn1`, for which the inhibition was 85.5% in data set [1] and 97.1% in data set [2].
For `Oc1cccc(-c2cnc3nnc(Cc4ccc5ncccc5c4)n3n2)c1` the same measures were 36.1% and 69.9%.
On the same counts, the results for `c1ccc(COc2ccc(-c3cnc4nnc(Cc5c[nH]c6ccccc56)n4n3)cc2)cc1` are 26.9% and 58%.
On the same counts, the results for `CC(C)(C)OC(=O)N1CCC(n2cc(-c3cnc4nnc(Cc5ccc6ncccc6c5)n4n3)cn2)CC1` are 68.9% and 86.6%.

The values above are taken from ChEMBL document CHEMBL3797175, “Discovery of 6-(difluoro(6-(4-fluorophenyl)-[1,2,4]triazolo[4,3-b][1,2,4]triazin-3-yl)methyl)quinoline as a highly potent and selective c-Met inhibitor” (Eur J Med Chem, 2016).
